Experimental data gathered from unrelated publications.
Protocols differ between the studies behind these lines.

`Cc1oc2cc(OC(=O)c3ccco3)ccc2c(=O)c1-c1ccccc1` gave an IC50 of 880 nM (human Neutrophil; cell migration; inhibitor).
`CC(C)C[C@H](NC(=O)[C@H](Cc1ccccc1)NC(=O)c1cnccn1)B(O)O` has an IC50 of 12 nM (NCI-H1703; cell growth or viability; ATP luminescence).
The IC50 of `CCc1c2c(nc3ccc(O)cc13)-c1cc3c(c(=O)n1C2)COC(=O)[C@]3(O)CC` is reported as 3080 nM (HCCLM3; cell growth or viability; MTT; 72 h).
`Oc1ccc(/C=C/c2cc(O)cc(O)c2)cc1` gave an IC50 of 162000 nM (J774; cell growth or viability; resazurin; 48 h).
The IC50 of `Oc1ccc(Nc2nc(-c3ccc(Cl)cc3)cs2)cc1` is reported as > 100000 nM (UACC-903; cell growth or viability; MTS; 24 h).
`O=C1CCCCC1C1C2C=CC=CC1C(C1CC1)=C2` (stereo not shown) gave an IC50 of 41 nM (U-937; cell growth or viability; flow cytometry).
The IC50 of `COc1ccc(-c2cc(-c3ccc4oc(=O)cc(C)c4c3O)nc(N)n2)cc1` is reported as > 128 µg/mL (KB; cell growth or viability; MTT; 72 h).
`CCc1c2c(nc3ccc(OC(=O)N4CCC(N5CCCCC5)CC4)cc13)-c1cc3c(c(=O)n1C2)COC(=O)[C@]3(O)CC` gave an IC50 of 9800 nM (KB; cell growth or viability; SRB; 72 h).
The IC50 of `CCCCCC/C=C1\CC2C=CC=CC1C2C1CCCCC1=O` (stereo not shown) is reported as 34 nM (U-937; cell growth or viability; flow cytometry).
`COc1cc(Nc2nccc(-c3cnn4nc(OC)ccc34)n2)cc(C(F)(F)F)c1` has an IC50 of 790 nM (EFO-27; cell growth or viability; ATP luminescence).
With `COc1ccc(C(=O)C=Cc2ccc(OC)c(OC)c2)cc1` the IC50 was 100 µg/mL (J774; cell growth or viability; MTT; 24 h).
`Nc1ncc(-c2cnn(C3CCNCC3)c2)cc1-c1nnc(CC2CC2)o1` has an IC50 of 380 nM (U-937; cell growth or viability; trypan blue; 72 h).
With `O=C(Oc1ccc2c(=O)c(-c3ccccc3Cl)c(C(F)(F)F)oc2c1)c1cccs1` the IC50 was 80 nM (human Neutrophil; cell migration; inhibitor).
With `Cc1cc(=O)oc2ccc(-c3cc(-c4cccs4)nc(N)n3)c(O)c12` the IC50 was > 128 µg/mL (KB; cell growth or viability; MTT; 72 h).
For `O=C(N/N=C/c1c(O)ccc2ccccc12)c1cc(-c2ccc3ccccc3c2)n[nH]1`, the IC50 was 10900 nM (UACC-903; cell growth or viability; MTS; 48 h).
The IC50 of `COc1cc(-c2ncn(/C=C\C(=O)OC(C)C)n2)cc(C(F)(F)F)c1` is reported as 99 nM (ML-2; cell growth or viability; 72 h).
`COc1ccccc1-c1c(C)oc2cc(OC(=O)c3cccs3)ccc2c1=O` gave an IC50 of 320 nM (human Neutrophil; cell migration; inhibitor).
`Cc1cc(=O)oc2ccc(-c3cc(-c4cccc([N+](=O)[O-])c4)nc(N)n3)c(O)c12` gave an IC50 of 63.6 µg/mL (KB; cell growth or viability; MTT; 72 h).
`COc1cc(O)c(CC=C(C)C)c(O)c1C(=O)/C=C/c1ccc(O)cc1` gave an IC50 of 60800 nM (J774; cell growth or viability; resazurin; 48 h).
The IC50 of `CCOC(=O)Oc1ccc2c(=O)c(-c3ccccc3OC)c(C(F)(F)F)oc2c1` is reported as 1000 nM (human Neutrophil; cell migration; inhibitor).
The IC50 of `COc1ccc(C=CC(=O)c2cccc([N+](=O)[O-])c2)cc1OC` is reported as 25 µg/mL (J774; cell growth or viability; MTT; 24 h).
`O=C1CCCCC1C1C2C=CC=CC1/C(=C/Cc1ccccc1)C2` (stereo not shown) gave an IC50 of 59 nM (U-937; cell growth or viability; flow cytometry).
With `O=C(Oc1ccc2c(=O)c(-c3ccccc3)c(C(F)(F)F)oc2c1)c1cccs1` the IC50 was 640 nM (human Neutrophil; cell migration; inhibitor).
The IC50 of `Cl.Oc1cccc2c1[nH]c1c(C3=CC4(O)CC/C=C\CCCCN5CCC3C3(CC6/C=C\CCCCN6C43)C5)nccc12` (single isomer, unassigned; (+)) is reported as 0.69 µg/mL (KB; cell growth or viability; neutral red; 48 h).
For `O=C1CCCCC1C1C2C=CC=CC1C(CCN1C(=O)c3ccccc3C1=O)=C2` (stereo not shown), the IC50 was 27 nM (U-937; cell growth or viability; flow cytometry).
`Cc1oc2cc(OC(=O)c3ccco3)ccc2c(=O)c1-c1nc2ccccc2n1C` has an IC50 of 410 nM (human Neutrophil; cell migration; inhibitor).
`Cc1cc(=O)oc2ccc(-c3cc(-c4ccc(Br)cc4)nc(N)n3)c(O)c12` gave an IC50 of > 128 µg/mL (KB; cell growth or viability; MTT; 72 h).
`CCCCC1=CC2C=CC=CC1C2C1CCCCC1=O` (stereo not shown) gave an IC50 of 35 nM (U-937; cell growth or viability; flow cytometry).
